Data published in ChEMBL document CHEMBL3877270, “Biological and structural studies of phosphonium 'masked thiolate' compounds” (Eur J Med Chem, 2017).

Columns and labels:
[1] = Cytotoxicity against human PC3 cells measured at 72 hrs post dose by Celltiter-Glo luminescent cell viability assay; format: functional, cell-based; conditions: PC-3, 72 h
Method in brief: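 PC3 cells (ATCC; DMEM GlutaMAX high glucose, 10% heat-inactivated FBS, pen/strep, 37 °C, 5% CO2) seeded 10,000/well, adhered overnight, then exposed 0–1000 µM for 24, 48, 72 h. Viability by CellTiter-Glo ATP luminescence after 30 min room-temperature equilibration. Vehicle controls at 0.1–0.001% DMSO. Quadruplicate wells, 3 independent experiments (n = 12). Normalised to control; IC50 from curve fit.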

[2] = Aqueous solubility of the compound; format: physicochemical; conditions: buffer
[3] = Drug uptake in human PC3 cells measured after 90 mins by MALDI-TOF-MS analysis; format: ADME, cell-based; conditions: pc-3, 1.5 h
Method in brief: (§1)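 Trypsinised PC3 cells washed in PBS, resuspended in low-K+ HEPES buffer pH 7.4, 0.5×10^6 cells incubated with compound at 5 µM final, 37 °C, 0–120 min. Cells washed in cold PBS, lysed in cold water, lysate spiked with tetraphenylphosphonium bromide internal standard, α-CHCA matrix, positive-ion MALDI-TOF-MS. Amount from calibration curve built in PC3 lysate; triplicate analyses, three independent experiments.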

[4] = Drug uptake in human PC3 cells measured after 30 mins by MALDI-TOF-MS analysis; format: ADME, cell-based; conditions: pc-3, 0.5 h; method in brief: as §1
[5] = Drug uptake in human PC3 cells measured after 10 mins by MALDI-TOF-MS analysis; format: ADME, cell-based; conditions: pc-3, 10 min; method in brief: as §1
[6] = Drug uptake in rat C6 cells at 10 uM measured after 10 to 90 mins by MALDI-TOF-MS analysis relative to tetraphenylphosphonium cation; format: ADME, cell-based; conditions: c6, 10 µM

Structure (SMILES)	IC50 [1] [µM]	solubility [2]	further results
Cc1ccc(-c2nc([P+](c3ccccc3)(c3ccccc3)c3ccccc3)c[se]2)cc1	0.4	–	–
C/C(N)=C/[P+](c1ccccc1)(c1ccccc1)c1ccccc1	8	–	–
CC(=O)SCCC[P+](c1ccc(F)cc1)(c1ccc(F)cc1)c1ccc(F)cc1.[Br-]	252	Soluble	Drug uptake [3]: Active
CC(=O)SCCC[P+](c1ccccc1)(c1ccccc1)c1ccccc1.[Br-]	67	Soluble	Drug uptake [4]: Active; Drug uptake [5]: Active
Fc1ccc([P+](c2ccccc2)(c2ccccc2)c2ccccc2)cc1 [BFPET]	–	–	Drug uptake [6]: 80%
